Source: PubChem
MIN6 prolif: inducers of beta-cell replication in MIN6 cells; proliferation, % at 10 µM; 0.29% of 330,000 active; MIN6 cells proliferation, ATPlite luminescence, 48 h; cells starved in 0.2% serum; 100% = growth in 10% serum;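 active = compounds whose signal lies at least 3.5 SD above the mean of all wells on their plate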;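 note: 0% = DMSO-treated cells in low-serum medium and 100% = 10% serum control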
SENP1 inh: inhibitors of human SENP1 SUMO protease catalytic domain. Q9P0U3. recombinant SENP1 catalytic domain, CyPet-SUMO1-YPet FRET cleavage. inhibition, % at 10 µM. 0.21% of 360,000 active. AID 624204;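 active = inhibition at least 30% at 10 µM, raw YFP signal under a set limit, fluorescence ratio 0.5 to 1.5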;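 note: 0% = enzyme with DMSO and 100% = no enzyme wells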
Target sequence (Q9P0U3 419-644 limits assumed): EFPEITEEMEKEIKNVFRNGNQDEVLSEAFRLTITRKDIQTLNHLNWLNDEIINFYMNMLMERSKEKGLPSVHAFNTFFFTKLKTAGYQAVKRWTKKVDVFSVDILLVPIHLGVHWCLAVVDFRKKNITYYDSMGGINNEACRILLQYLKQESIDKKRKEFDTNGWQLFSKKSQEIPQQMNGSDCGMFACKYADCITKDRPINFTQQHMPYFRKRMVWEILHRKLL
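Controls: no-enzyme wells low, DMSO-plus-enzyme wells high control. Test system: human recombinant His6-tagged SENP1 catalytic domain enzyme. Reagent: SFCypet-SUMO1-SFYpet FRET protein substrate, 25 nM final. Doses: one dose per compound, 10 µM, 0.5% DMSO. Detection: FRET, CFP and YFP emission. Timing: 50 min reaction at room temperature.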
MT1-MMP act inh: inhibitors of human MT1-MMP activation; P50281; HT1080 RFP-PRO-GFP cells, GFP/RFP ratio fluorescence, overnight; percent of plate control window, DMSO zero; GFP/RFP ratio change, % at 20 µM; 0.061% of 360,000 active;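 active = GFP/RFP ratio change of at least 30% with cell ATP level not reduced by more than half and red fluorescence within 50% of control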
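Assay system: HT1080 RFP-PRO-GFP cells | Dosing: 20 µM single dose, 1% DMSO | Incubation: Cells overnight before dosing, compound overnight, 37 °C, 5% CO2 | Evaluation: GFP/RFP fluorescence ratio | Control set: DMSO-only wells and HT1080 RFP-L50D-GFP cell wells as references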
Myeloid diff 2: promotes myeloid progenitor differentiation; calls only at 10 µM; ER-HoxA9 myeloid progenitors, lysozyme-GFP differentiation, flow cytometry; 1% of 360,000 active;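 active = normalized GFP-positive differentiation at or above the plate's own cutoff, the solvent-only control mean plus 3 SD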;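 note: cells exposed to compound for four days before flow analysis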
CendR NRP1 mod: alters CendR peptide binding to human NRP-1 | O14786 | FAM-RPARPAR peptide binding to NRP-1, fluorescence polarization | inhibition, % at 25 µM | 0.85% of 360,000 active | AID 602438;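 active = inhibition or corrected inhibition above about 18%, plus a signal ratio from 0.5 to 1.5, limit read from the data, passing the limit was not always enough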
DAGLB inhibitor: blocks human DAGLB lipase activity. inhibition, % at 5.17 µM. AID 504411. 0.059% of 340,000 active. HEK293T DAGLB membrane lysate, EnzChek fluorogenic substrate; in the data active = inhibition above about 34%;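 note: 0% = enzyme with vehicle and 100% = wells lacking enzyme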
SENP1 conf: confirmation of human SENP1 SUMO protease inhibitors; shares compounds with SENP1 inh; recombinant SENP1, CyPet-SUMO1-YPet FRET cleavage; inhibition, % at 10 µM; 34% of 520 active; AID 651678; in the data active = inhibition mostly above about 35%, no sharp cut-off; inactive = mostly below about 32%;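 note: 0% = enzyme with DMSO and 100% = no enzyme control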
SENP1 kinetic: SENP1 (human) inhibition, kinetic confirmation. shares compounds with SENP1 inh. recombinant SENP1, CyPet-SUMO1-YPet FRET kinetic cleavage. inhibition, % at 10 µM. 26% of 520 active; in the data active = inhibition mostly above about 32%, no sharp cut-off; inactive = mostly below about 29%;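 note: 0% = DMSO with enzyme and 100% = no enzyme substrate only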
Active calls of the source: *; i = inactive; ? = inconclusive; . = no result given; + = active, no number. Rows were chosen to be rich in hits. Some 2.4% of all compounds tested hit in one or more screens of this group.

SMILES	MIN6 prolif	SENP1 inh	MT1-MMP act inh	Myeloid diff 2	CendR NRP1 mod	DAGLB inhibitor	SENP1 conf	SENP1 kinetic
COc1ccccc1-n1cc(C(=O)c2cc(Cl)ccc2O)cc(C#N)c1=O	-2	46*	-17	i	-19	-3	39*	29
CCOC(=O)CC(=O)CSc1nc2ccc(C)cc2cc1C#N	-5	-28	-65	.	-38	0	.	.
Cc1ccsc1C(=O)N(C)CC(=O)Nc1ccccc1Br	-5	0	4	i	-2	-2	.	.
O=C1/C(=C/c2ccc([N+](=O)[O-])cc2)C=C(c2ccccc2)N1c1ccccc1	-4	40*	-6	i	-27	2	-4	-2
NC(=O)CCC(C(=O)O)N1C(=O)c2ccc(O)cc2C1=O (stereo unspecified)	-1	44*	1	i	1	-3	37*	24
O=C(NC(Cc1ccc2c(c1)OCO2)C(=O)NC(Cc1ccccc1)C(=O)O)c1ccccc1 (stereo unspecified)	-4	1	-1	i	4	-2	.	.
C[C@@H]1O[C@@H](OC[C@H]2O[C@@H](Oc3cc(O)c4c(=O)cc(-c5ccc(O)c(O)c5)oc4c3)[C@H](O)[C@@H](O)[C@@H]2O)[C@H](O)[C@H](O)[C@H]1O	0	43*	9	i	-13	-1	57*	42*
O=C(CN1C(=O)/C(=C\C=C\c2ccccc2)SC1=S)Nc1ccc(F)cc1	0	66*	0	i	-50	2	63*	41*
CC(=O)Nc1ccc2c3c(cccc13)C(=O)N(c1ccccc1)C2=O	1	-35	-5	i	-13	0	.	.
Nc1ccccc1C#Cc1ccc([N+](=O)[O-])cc1	-2	33*	-8	i	-8	2	18	17
O=C(CCc1nc(-c2ccccc2F)no1)Nc1cccnc1	0	1	6	i	14	1	.	.
O=C(Cn1c(O)c(/C=C2\C=Nc3ccccc32)sc1=O)Nc1ccc2c(c1)OCO2	-3	46*	11	i	-8	3	10	2
CC(=O)c1ccc(Sc2ccccc2N)c([N+](=O)[O-])c1	-4	37*	-4	i	10	.	15	7
COc1cc(SC#N)ccc1N=Cc1c(C)[nH]n(-c2ccc(C)cc2C)c1=O	-4	67*	-6	i	-32	-8	38*	34*
COc1ccc2c(c1)c1nc3ccccc3nc1n2Cc1ccc(OC(C)C)c(OC)c1	-6	35*	-21	i	-9	-3	47*	34*
CCn1c(/C=C/c2cc(Br)ccc2O)nc2ccccc2c1=O	-2	78*	-1	i	-16	-3	36*	33
CCN(CC)c1ccc(N=Cc2ccc([N+](=O)[O-])o2)cc1	-6	20	6	?	-13	11	.	.
N#Cc1c(N)nc2c(c1N)CC(COc1ccccc1)O2 (stereo unspecified)	-1	0	6	i	11	3	.	.
COc1ccc(-c2c(-c3ccccc3OC)sc3ccccc23)cc1C=O	-7	1	2	i	-2	-7	.	.
O=C(O)c1ccccc1C(=O)Nc1ccccc1NC(=O)c1ccccc1C(=O)O	1	88*	-6	i	-3	.	-7	-1
Cc1ncc(C[n+]2csc(CCO)c2C)c(N)n1	0	-1	2	i	-2	-2	.	.
COc1ccccc1NC(=O)Cn1nnc(-c2ccccc2NC(=O)c2cnccn2)n1	1	-10	4	i	2	0	.	.
c1ccc(C[C@H]2CN=C(Nc3ccccc3)N2CC2CCCCCC2)cc1	-6	1	2	i	8	-1	.	.
C=C(C)Cn1c(-c2ccc(OC)cc2)nc2ccccc21	0	3	-4	i	0	-6	.	.
Cc1ncc([N+](=O)[O-])n1CC(=O)Nc1cc(Cl)ccc1Cl	-1	2	3	i	-1	0	.	.
SMILES	MIN6 prolif	SENP1 inh	MT1-MMP act inh	Myeloid diff 2	CendR NRP1 mod	DAGLB inhibitor	SENP1 conf	SENP1 kinetic
CCOc1c(CNc2nnnn2C)cccc1OC	1	2	-1	i	6	2	.	.
COc1ccc2nc(N/C(N)=N/C(=S)Nc3ccccc3)nc(C)c2c1	-6	-3	2	i	8	-3	.	.
O=C(CSc1nnc2ccc(-c3cccnc3)nn12)Nc1ccccc1F	-1	2	-2	i	6	-1	.	.
COc1cc(/C=C2\SC(=S)N(CCC(=O)NCCc3ccccc3)C2=O)cc(OC)c1OC	-3	35*	-1	i	-7	2	13	16
CCOC(=O)Cn1c(=O)c(-c2cc(Br)ccc2N)nc2ccccc21	-5	86*	-12	+	0	-1	16	15
C#CCNC(=O)C[C@@H]1C[C@@]2(C(=O)OCC)CCCC=C2N(Cc2ccc(Cl)cc2Cl)C1=O	.	1	1	i	11	.	.	.
CCOc1ccccc1N=Nc1c(C)[nH]n(C(N)=S)c1=O	-2	48*	-6	i	14	11	14	3
COc1cc(-c2c(C(=O)c3ccccc3)[nH]c(N)c2C(N)=O)ccc1F	.	0	3	i	4	.	.	.
Cc1cc(Br)ccc1-n1[nH]c(C)c(C=Nc2cccc3nsnc23)c1=O	0	40*	-4	i	-29	4	6	6
Nc1cc([N+](=O)[O-])ccc1Nc1ccccc1	-2	56*	4	i	-36	17	39*	15
Cc1sc(Nc2ccc([N+](=O)[O-])cc2)nc1-c1c(C)n(C)n(-c2ccccc2)c1=O	-4	38*	7	i	-4	1	19	14
CN=Cc1nc(-c2ccccc2)oc1O	-2	2	0	i	-10	-3	.	.
O=c1/c(=C/c2ccccn2)sc2nc3ccccc3n12	-3	23	-4	i	13	-1	.	.
CCOC(=O)C1=C(CSc2nc3ccccc3s2)NC(=O)NC1c1cccc([N+](=O)[O-])c1 (stereo unspecified)	-3	2	3	i	11	4	.	.
CCc1ccc2nc(SCC(=O)Nc3ccccc3N3CCOCC3)c(C#N)cc2c1	-4	48*	-45	+	-6	-2	21	17
Nc1cc2cccnc2cc1Cl	.	42*	-8	i	-14	7	19	4
